How the values were obtained:
PDE10A = PDE10A (Homo sapiens, UniProt Q9Y233); assay: PDE10A inhibition, fluorescence polarization; type: biochemical
Procedure, shortened: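 Test compound was dissolved in DMSO, stored at −20 °C and tested in a 10-point, 3-fold serial dilution from a top concentration of 1 µmol/L (n = 3). Enzyme activity was read by fluorescence polarization, and IC50 was derived from the concentration–response data.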

[1] = tested on: PDE1A/B/C, PDE2A, PDE3A/B, PDE4A/B/C/D, PDE5A, PDE7A, PDE8A, PDE9A; assay: PDE selectivity panel, fluorescence polarization, single dose 5 μmol/L; type: biochemical; details: concentrations up to 5 μmol/L

PDE10A, sequence (Q9Y233 whole entry): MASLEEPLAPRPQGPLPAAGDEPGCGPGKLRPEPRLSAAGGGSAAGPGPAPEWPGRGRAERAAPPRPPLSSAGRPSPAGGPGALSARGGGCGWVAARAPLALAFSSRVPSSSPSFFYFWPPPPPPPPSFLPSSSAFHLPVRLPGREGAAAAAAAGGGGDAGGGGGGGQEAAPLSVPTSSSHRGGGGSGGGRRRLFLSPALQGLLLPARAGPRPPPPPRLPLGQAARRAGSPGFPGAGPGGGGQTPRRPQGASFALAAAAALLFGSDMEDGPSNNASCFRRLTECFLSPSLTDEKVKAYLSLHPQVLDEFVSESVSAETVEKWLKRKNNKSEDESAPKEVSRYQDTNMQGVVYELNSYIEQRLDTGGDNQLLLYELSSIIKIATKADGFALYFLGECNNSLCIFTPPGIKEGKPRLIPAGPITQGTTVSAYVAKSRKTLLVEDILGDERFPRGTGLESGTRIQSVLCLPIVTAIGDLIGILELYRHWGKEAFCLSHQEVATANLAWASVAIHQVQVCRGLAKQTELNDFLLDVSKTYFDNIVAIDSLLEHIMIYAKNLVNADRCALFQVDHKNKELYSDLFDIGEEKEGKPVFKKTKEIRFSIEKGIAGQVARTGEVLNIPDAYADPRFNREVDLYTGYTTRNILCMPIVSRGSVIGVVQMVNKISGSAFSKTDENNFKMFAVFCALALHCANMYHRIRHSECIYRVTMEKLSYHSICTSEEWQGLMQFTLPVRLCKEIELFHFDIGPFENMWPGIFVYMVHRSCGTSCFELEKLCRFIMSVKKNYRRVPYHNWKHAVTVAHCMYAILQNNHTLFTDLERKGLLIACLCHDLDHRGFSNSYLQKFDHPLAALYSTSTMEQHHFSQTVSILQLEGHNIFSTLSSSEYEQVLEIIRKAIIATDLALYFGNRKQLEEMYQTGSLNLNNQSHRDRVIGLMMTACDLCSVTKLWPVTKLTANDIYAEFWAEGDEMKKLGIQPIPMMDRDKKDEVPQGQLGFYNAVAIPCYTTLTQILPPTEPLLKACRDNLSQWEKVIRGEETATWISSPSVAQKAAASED

IC50 (PDE10A): 2.07 nM
SMILES: Cc1ccc2c(=O)n(-c3ccc(F)cc3)c(CCN3C(=O)c4cccc(OC(C)C)c4C3=O)nc2c1 [compound 9, 2-(2-(3-(4-Fluorophenyl)-7-methyl-4-oxo-3,4-dihydroquinazolin-2-yl)ethyl)-4-isopropoxyisoindoline-1,3-dione]
inhibition of other PDE subtypes [1]: no significant inhibition
